Converted amounts (≈) assume the structure as drawn.
Experiments:
[1] = system: Acinetobacter baumannii; experiment: Antibacterial activity against Acinetobacter baumannii assessed as reduction in bacterial cell viability incubated for 24 hrs by two fold serial dilution method; type: functional
In short: (§1)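 Broth two-fold serial dilution run to CLSI guidelines. Chloromycin, norfloxacin and fluconazole served as reference drugs.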

[2] = system: Candida albicans; experiment: Antifungal activity against Candida albicans ATCC 90023 assessed as reduction in fungal cell viability incubated for 24 hrs by two fold serial dilution method; type: functional; conditions: ATCC 90023, 24 h; in short: as §1
[3] = system: Staphylococcus aureus; experiment: Antibacterial activity against Staphylococcus aureus assessed as reduction in bacterial cell viability incubated for 24 hrs by two fold serial dilution method; type: functional; in short: as §1
[4] = system: Pseudomonas aeruginosa; experiment: Antibacterial activity against Pseudomonas aeruginosa ATCC 27853 assessed as reduction in bacterial cell viability incubated for 24 hrs by two fold serial dilution method; type: functional; conditions: ATCC 27853, 24 h; in short: as §1
[5] = system: Aspergillus fumigatus; experiment: Antifungal activity against Aspergillus fumigatus assessed as reduction in fungal cell viability incubated for 24 hrs by two fold serial dilution method; type: functional; in short: as §1
[6] = system: Staphylococcus aureus; experiment: Antibacterial activity against Staphylococcus aureus ATCC 25923 assessed as reduction in bacterial cell viability incubated for 24 hrs by two fold serial dilution method; type: functional; conditions: ATCC 25923, 24 h; in short: as §1
[7] = system: Klebsiella pneumoniae; experiment: Antibacterial activity against Klebsiella pneumoniae assessed as reduction in bacterial cell viability incubated for 24 hrs by two fold serial dilution method; type: functional; in short: as §1
[8] = system: Candida tropicalis; experiment: Antifungal activity against Candida tropicalis assessed as reduction in fungal cell viability incubated for 24 hrs by two fold serial dilution method; type: functional; in short: as §1
[9] = system: Escherichia coli; experiment: Antibacterial activity against Escherichia coli assessed as reduction in bacterial cell viability incubated for 24 hrs by two fold serial dilution method; type: functional; in short: as §1
[10] = system: Staphylococcus aureus; experiment: Antibacterial activity against Staphylococcus aureus ATCC 29213 assessed as reduction in bacterial cell viability incubated for 24 hrs by two fold serial dilution method; type: functional; conditions: ATCC 29213, 24 h; in short: as §1
[11] = system: Candida albicans; experiment: Antifungal activity against Candida albicans assessed as reduction in fungal cell viability incubated for 24 hrs by two fold serial dilution method; type: functional; in short: as §1
[12] = system: Pseudomonas aeruginosa; experiment: Antibacterial activity against Pseudomonas aeruginosa assessed as reduction in bacterial cell viability incubated for 24 hrs by two fold serial dilution method; type: functional; in short: as §1
[13] = system: Enterococcus faecalis; experiment: Antibacterial activity against Enterococcus faecalis assessed as reduction in bacterial cell viability incubated for 24 hrs by two fold serial dilution method; type: functional; in short: as §1
[14] = system: Escherichia coli; experiment: Antibacterial activity against Escherichia coli ATCC 25922 assessed as reduction in bacterial cell viability incubated for 24 hrs by two fold serial dilution method; type: functional; conditions: ATCC 25922, 24 h; in short: as §1
[15] = system: Candida parapsilosis; experiment: Antifungal activity against Candida parapsilosis ATCC 22019 assessed as reduction in fungal cell viability incubated for 24 hrs by two fold serial dilution method; conditions: Lodderomyces parapsilosis, ATCC 22019, 24 h
[16] = system: Staphylococcus aureus; experiment: Antibacterial activity against methicillin resistant Staphylococcus aureus N315 assessed as reduction in bacterial cell viability incubated for 24 hrs by two fold serial dilution method; type: functional; conditions: N315, 24 h
In short: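 MIC by two-fold serial dilution following CLSI, with chloromycin and norfloxacin as reference drugs.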

[17] = system: Aspergillus fumigatus; experiment: Potency index, ratio of MIC of fluconazole to MIC of compound for antifungal activity against Aspergillus fumigatus assessed as reduction in […] incubated for 24 hrs by two fold serial dilution method; type: functional

Row | Structure (SMILES) | MIC [1] | MIC [2] | MIC [3] | MIC [4] | MIC [5] | MIC [6] | MIC [7] | MIC [8] | MIC [9] | MIC [10] | MIC [11] | MIC [12] | MIC [13] | MIC [14] | MIC [15] | MIC [16] | Ratio [17]
1 | CCn1cc(-c2csc(N)n2)c(=O)c2cc(N3CCN(C/C(=N/OC)c4ccc(Cl)cc4Cl)CC3)c(Cl)cc21 | 422 µM (≈ 256 µg/mL) | 845 µM (≈ 512 µg/mL) | 422 µM (≈ 256 µg/mL) | 422 µM (≈ 256 µg/mL) | 422 µM (≈ 256 µg/mL) | 422 µM (≈ 256 µg/mL) | 422 µM (≈ 256 µg/mL) | 422 µM (≈ 256 µg/mL) | 422 µM (≈ 256 µg/mL) | 211 µM (≈ 128 µg/mL) | 422 µM (≈ 256 µg/mL) | 422 µM (≈ 256 µg/mL) | 211 µM (≈ 128 µg/mL) | 422 µM (≈ 256 µg/mL) | 422 µM (≈ 256 µg/mL) | 211 µM (≈ 128 µg/mL) | 
2 | CCn1cc(-c2csc(N)n2)c(=O)c2cc(F)c(N3CCN(C/C(=N/OC)c4ccc(Cl)cc4Cl)CC3)cc21 | 54 µM (≈ 31.8 µg/mL) | 217 µM (≈ 128 µg/mL) | 217 µM (≈ 128 µg/mL) | 217 µM (≈ 128 µg/mL) | 434 µM (≈ 256 µg/mL) | 54 µM (≈ 31.8 µg/mL) | 217 µM (≈ 128 µg/mL) | 54 µM (≈ 31.8 µg/mL) | 109 µM (≈ 64.3 µg/mL) | 217 µM (≈ 128 µg/mL) | 434 µM (≈ 256 µg/mL) | 217 µM (≈ 128 µg/mL) | 434 µM (≈ 256 µg/mL) | 869 µM (≈ 512 µg/mL) | 217 µM (≈ 128 µg/mL) | 434 µM (≈ 256 µg/mL) | 
3 | CCn1cc(-c2csc(N)n2)c(=O)c2cc(F)c(N3CCN(C/C(C)=N/NC(N)=O)CC3)cc21 | 263 µM (≈ 128 µg/mL) | 132 µM (≈ 64.2 µg/mL) | 263 µM (≈ 128 µg/mL) | 132 µM (≈ 64.2 µg/mL) | 263 µM (≈ 128 µg/mL) | 132 µM (≈ 64.2 µg/mL) | 526 µM (≈ 256 µg/mL) | 132 µM (≈ 64.2 µg/mL) | 263 µM (≈ 128 µg/mL) | 263 µM (≈ 128 µg/mL) | 526 µM (≈ 256 µg/mL) | 263 µM (≈ 128 µg/mL) | 526 µM (≈ 256 µg/mL) | 263 µM (≈ 128 µg/mL) | 66 µM (≈ 32.1 µg/mL) | 66 µM (≈ 32.1 µg/mL) | 3
4 | CCn1cc(-c2csc(N)n2)c(=O)c2cc(F)c(N3CCN(CC(C)=O)CC3)cc21 | 288 µM (≈ 124 µg/mL) | 144 µM (≈ 61.9 µg/mL) | 144 µM (≈ 61.9 µg/mL) | 36 µM (≈ 15.5 µg/mL) | 575 µM (≈ 247 µg/mL) | 288 µM (≈ 124 µg/mL) | 72 µM (≈ 30.9 µg/mL) | 288 µM (≈ 124 µg/mL) | 1150 µM (≈ 494 µg/mL) | 575 µM (≈ 247 µg/mL) | 575 µM (≈ 247 µg/mL) | 288 µM (≈ 124 µg/mL) | 288 µM (≈ 124 µg/mL) | 288 µM (≈ 124 µg/mL) | 288 µM (≈ 124 µg/mL) | 72 µM (≈ 30.9 µg/mL) | 
5 | CCn1cc(-c2csc(N)n2)c(=O)c2cc(N3CCN(C/C(=N/OC)c4ccc(Cl)cc4)CC3)c(Cl)cc21 | 448 µM (≈ 256 µg/mL) | 224 µM (≈ 128 µg/mL) | 224 µM (≈ 128 µg/mL) | 448 µM (≈ 256 µg/mL) | 448 µM (≈ 256 µg/mL) | 224 µM (≈ 128 µg/mL) | 448 µM (≈ 256 µg/mL) | 448 µM (≈ 256 µg/mL) | 448 µM (≈ 256 µg/mL) | 224 µM (≈ 128 µg/mL) | 448 µM (≈ 256 µg/mL) | 448 µM (≈ 256 µg/mL) | 448 µM (≈ 256 µg/mL) | 448 µM (≈ 256 µg/mL) | 448 µM (≈ 256 µg/mL) | 224 µM (≈ 128 µg/mL) | 
6 | CCn1cc(-c2csc(N)n2)c(=O)c2cc(F)c(N3CCN(C/C(=N/OC)c4ccc(Cl)cc4)CC3)cc21 | 115 µM (≈ 63.8 µg/mL) | 463 µM (≈ 257 µg/mL) | 231 µM (≈ 128 µg/mL) | 58 µM (≈ 32.2 µg/mL) | 461 µM (≈ 256 µg/mL) | 58 µM (≈ 32.2 µg/mL) | 231 µM (≈ 128 µg/mL) | 115 µM (≈ 63.8 µg/mL) | 231 µM (≈ 128 µg/mL) | 231 µM (≈ 128 µg/mL) | 231 µM (≈ 128 µg/mL) | 231 µM (≈ 128 µg/mL) | 115 µM (≈ 63.8 µg/mL) | 461 µM (≈ 256 µg/mL) | 115 µM (≈ 63.8 µg/mL) | 29 µM (≈ 16.1 µg/mL) | 
7 | CCn1cc(-c2csc(N)n2)c(=O)c2cc(N3CCN(C/C(=N/OC)c4ccc(OC)cc4)CC3)c(Cl)cc21 | 451 µM (≈ 256 µg/mL) | 226 µM (≈ 128 µg/mL) | 451 µM (≈ 256 µg/mL) | 451 µM (≈ 256 µg/mL) | 451 µM (≈ 256 µg/mL) | 451 µM (≈ 256 µg/mL) | 451 µM (≈ 256 µg/mL) | 226 µM (≈ 128 µg/mL) | 451 µM (≈ 256 µg/mL) | 451 µM (≈ 256 µg/mL) | 451 µM (≈ 256 µg/mL) | 451 µM (≈ 256 µg/mL) | 451 µM (≈ 256 µg/mL) | 451 µM (≈ 256 µg/mL) | 451 µM (≈ 256 µg/mL) | 451 µM (≈ 256 µg/mL) | 
8 | OC(Cn1cncn1)(Cn1cncn1)c1ccc(F)cc1F [FLUCONAZOLE] |  | 7 µM (≈ 2.14 µg/mL) |  |  | 836 µM (≈ 256 µg/mL) |  |  | 26 µM (≈ 7.96 µg/mL) |  |  | 13 µM (≈ 3.98 µg/mL) |  |  |  | 13 µM (≈ 3.98 µg/mL) |  | 
9 | CCn1cc(-c2csc(N)n2)c(=O)c2cc(N3CCN(C/C(=N/OC)c4ccc(F)cc4)CC3)c(Cl)cc21 | 115 µM (≈ 63.8 µg/mL) | 58 µM (≈ 32.2 µg/mL) | 29 µM (≈ 16.1 µg/mL) | 58 µM (≈ 32.2 µg/mL) | 29 µM (≈ 16.1 µg/mL) | 58 µM (≈ 32.2 µg/mL) | 231 µM (≈ 128 µg/mL) | 58 µM (≈ 32.2 µg/mL) | 14 µM (≈ 7.77 µg/mL) | 58 µM (≈ 32.2 µg/mL) | 231 µM (≈ 128 µg/mL) | 461 µM (≈ 256 µg/mL) | 58 µM (≈ 32.2 µg/mL) | 58 µM (≈ 32.2 µg/mL) | 58 µM (≈ 32.2 µg/mL) | 14 µM (≈ 7.77 µg/mL) | 
